This note sets out measurements from ChEMBL document CHEMBL1132954, “Synthesis and structure-activity relationships of chiral allosteric modifiers of hemoglobin” (2000).

Values joined by “and” are separate entries in the source; they are usually repeats but may differ in a detail not shown here. Equal values may be shown once.

Assay [1] can be described thus: Hill coefficient at 50% saturation in the presence of effector.
In assay [2] the target is T1, Hemoglobin HbA (Homo sapiens) (UniProt P69905+P68871). The assay can be described thus: Ratio of P50e to P50c (P50 control value with no effector present, 5 mmHg). In kind it is functional. An outline of the steps: (§1)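 Purified stripped human adult Hb in 50 mM bis-Tris, 100 mM NaCl, pH 7.2, at 60-70 µM heme, with effector at 0.5 mM. Catalase and EDTA were added, and the sample was saturated with carbogen. The curve was recorded on a Hemox analyzer as O₂ pressure was lowered over 45-60 min, with saturation read at 577/586.2 nm. P50 came from linear regression of 40-60% saturation points. Single runs, each with its own no-effector control.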
T1 sequence (P68871 2-147 partner limits assumed): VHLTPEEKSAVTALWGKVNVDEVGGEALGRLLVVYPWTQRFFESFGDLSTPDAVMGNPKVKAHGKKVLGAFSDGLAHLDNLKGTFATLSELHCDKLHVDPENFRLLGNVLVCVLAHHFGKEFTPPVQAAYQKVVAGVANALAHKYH
T1 sequence (P69905 2-142 limits assumed): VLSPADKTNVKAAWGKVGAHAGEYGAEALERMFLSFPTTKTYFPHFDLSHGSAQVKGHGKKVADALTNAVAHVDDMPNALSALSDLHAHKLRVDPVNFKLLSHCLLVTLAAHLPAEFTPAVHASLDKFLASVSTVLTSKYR

Assay [3] concerns the target T1, Hemoglobin HbA (Homo sapiens). The assay is described as follows: Oxygen pressure at which hemoglobin is 50% saturated with oxygen in the presence of the effector. In kind it is functional. A digest of the protocol:
as §1

The species entered for assay [4] is Homo sapiens. The assay can be described thus: P50C is the control value in whole blood in experiment. The assay is classed as functional. An outline of the steps:
(§2)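 Heparinized whole blood from healthy volunteers, kept on ice, was given the effector sodium salt from a 200 mM DMSO stock to 5.0 mM final. It was tonometered about 10-12 min at 37 °C and equilibrated at 20%, 40% and 60% O₂. pH, pCO₂, pO₂ and sO₂ were read by blood gas analyzer and co-oximeter, at least in duplicate. ΔP50 = P50e − P50c.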

For assay [5], the species on record is Homo sapiens. The assay is described as follows: P50e is the value in the presence of the effector in whole blood in experiment 2 (in vitro). The assay is classed as functional. A digest of the protocol:
as §2

For assay [6], the species on record is Homo sapiens. The assay can be described thus: P50e is the value in the presence of the effector in whole blood in experiment 1 (in vitro). In kind it is functional. A digest of the protocol:
as §2

A short description of assay [7]: The difference between P50e and P50c tested. The assay is classed as functional. An outline of the steps: as §2

Consider `COCC(C)(Oc1ccc(CC(=O)Nc2cc(C)cc(C)c2)cc1)C(=O)O` (stereo not drawn), for which, in assay [1], the Hill coefficient (n50) was determined as 2.4. Moreover, the P50e/P50c in assay [2] worked out at 1.7. Besides, the P50e in assay [3] turned out to be 8.4 mmHg.

For the molecule `Cc1cc(C)cc(NC(=O)Cc2ccc(OC(C)C(=O)O)cc2)c1` (single isomer, unassigned; (-)) [listing 1 of 2 here], in the assay listed under Homo sapiens [4], the P50c is recorded as 27.8 mmHg. The values for the P50e in the assay filed under Homo sapiens [5] and in the assay listed under Homo sapiens [6] were 40.5 mmHg and 39.7 mmHg, respectively.

With `Cc1cc(Cl)cc(NC(=O)Cc2ccc(OC(C)C(=O)O)cc2)c1` (stereo not drawn), the Hill coefficient (n50) in assay [1] stood at 2.6. Besides, the P50e/P50c in assay [2] stood at 1.9. The P50e in assay [3] was 9.4 mmHg.

For the molecule `CCC(C)(Oc1ccc(CC(=O)Nc2cc(C)cc(C)c2)cc1)C(=O)O` (stereo in doubt; 10), the Hill coefficient (n50) in assay [1] came to 2.4. In assay [2], the P50e/P50c worked out at 2.7. Also, the P50e in assay [3] was 13.3 mmHg.

As for `Cc1cc(C)cc(NC(=O)Cc2ccc(OC(C)C(=O)O)cc2)c1` (single isomer, unassigned; (+)) [listing 1 of 2 here], the P50c in the assay filed under Homo sapiens [4] worked out at 27.3 mmHg. In addition, the P50e in the assay listed under Homo sapiens [5] turned out to be 48.7 mmHg; in the assay filed under Homo sapiens [6] it was 47.4 mmHg.

In the case of `Cc1cc(Cl)cc(NC(=O)Cc2ccc(OC3(C(=O)O)CCC(C)C3)cc2)c1` (stereo not drawn), the Hill coefficient (n50) in assay [1] is 2.4. Also, in assay [2], the P50e/P50c was 2.8. For the same molecule, the P50e in assay [3] was 14 mmHg.

`CCC(C)(Oc1ccc(CC(=O)Nc2cc(C)cc(C)c2)cc1)C(=O)O` (stereo in doubt; (-)-10): the Hill coefficient (n50) in assay [1] is 2.3. For the same molecule, the P50e/P50c in assay [2] was 2.1. Also, the P50e in assay [3] was found to be 10.5 mmHg.

As for `CCC(Oc1ccc(CC(=O)Nc2cc(C)cc(C)c2)cc1)C(=O)O` (single isomer, unassigned; (-)), in assay [1], the Hill coefficient (n50) came to 2.8. In assay [2], the P50e/P50c stood at 2. Moreover, the P50e in assay [3] worked out at 9.8 mmHg.

`Cc1cc(C)cc(NC(=O)Cc2ccc(OC(C)C(=O)O)cc2)c1` (racemic) [listing 1 of 2 here] showed a P50c in the assay listed under Homo sapiens [4] of 27.2 mmHg. For the same molecule, the P50e amounted to 43.5 mmHg in the assay listed under Homo sapiens [5] and 47.2 mmHg in the assay listed under Homo sapiens [6].

In the case of `Cc1cc(C)cc(NC(=O)Cc2ccc(OC(C)C(=O)O)cc2)c1` (single isomer, unassigned; (+)) [listing 2 of 2 here], the ΔP50 (P50e minus P50c) in assay [7] was 20.7 mmHg. The Hill coefficient (n50) in assay [1] was 2.6 and 1.9. Further, in assay [2], the P50e/P50c amounted to 2. Further, the P50e in assay [3] came to 9.8 mmHg.

Turning to `Cc1cc(C)cc(NC(=O)Cc2ccc(OC(C)C(=O)O)cc2)c1` (single isomer, unassigned; (-)) [listing 2 of 2 here], the ΔP50 (P50e minus P50c) in assay [7] came out at 12.3 mmHg. In addition, the Hill coefficient (n50) in assay [1] was 2.5 and 2.2. In addition, the P50e/P50c in assay [2] came out at 1.3. The P50e in assay [3] came out at 6.6 mmHg.

On to `Cc1cc(Cl)cc(NC(=O)Cc2ccc(OC3(C(=O)O)CCCC3C)cc2)c1` (stereo not drawn), for which the Hill coefficient (n50) in assay [1] turned out to be 2.4. For the same molecule, the P50e/P50c in assay [2] stood at 4.4. Also, the P50e in assay [3] turned out to be 21.9 mmHg.

Take `Cc1cc(C)cc(NC(=O)Cc2ccc(OC3(C(=O)O)CCOCC3)cc2)c1`: in assay [1], the Hill coefficient (n50) was determined as 2.4. Moreover, the P50e/P50c in assay [2] worked out at 1.5. For the same molecule, in assay [3], the P50e was determined as 7.6 mmHg.

Take `Cc1cc(C)cc(NC(=O)Cc2ccc(O[C@@]3(C(=O)O)CCO[C@@H]3C)cc2)c1`: the Hill coefficient (n50) in assay [1] came out at 2.8. For the same molecule, in assay [2], the P50e/P50c is 1.5. The P50e in assay [3] came to 7.7 mmHg.

`CC1CCC(Oc2ccc(CC(=O)Nc3ccc4c(c3)CCC4)cc2)(C(=O)O)C1` (stereo not drawn): the Hill coefficient (n50) in assay [1] was 2.6. In assay [2], the P50e/P50c turned out to be 2.5. For the same molecule, the P50e in assay [3] turned out to be 12.7 mmHg.

Consider `CCC(C)(Oc1ccc(CC(=O)Nc2ccc3c(c2)CCC3)cc1)C(=O)O` (stereo not drawn), for which the Hill coefficient (n50) in assay [1] stood at 2.3. Also, the P50e/P50c in assay [2] came to 2.1. The P50e in assay [3] was 10.6 mmHg.

In the case of `CCCCC(Oc1ccc(CC(=O)Nc2cc(C)cc(C)c2)cc1)C(=O)O` (stereo not drawn), the Hill coefficient (n50) in assay [1] is 2.5. Besides, the P50e/P50c in assay [2] is 3.4. For the same molecule, the P50e in assay [3] was determined as 17 mmHg.

In the case of `Cc1cc(C)cc(NC(=O)Cc2ccc(OC3(C(=O)O)CCC(C)C3)cc2)c1` (stereo not drawn), the Hill coefficient (n50) in assay [1] was determined as 2.5. Besides, in assay [2], the P50e/P50c is 2.6. Moreover, the P50e in assay [3] is 12.9 mmHg.

For `CCC(Oc1ccc(CC(=O)Nc2cc(C)cc(C)c2)cc1)C(=O)O` (single isomer, unassigned; (+)), the Hill coefficient (n50) in assay [1] was determined as 2.7. Further, in assay [2], the P50e/P50c turned out to be 3.6. For the same molecule, in assay [3], the P50e came to 18 mmHg.

On to `Cc1cc(C)cc(NC(=O)Cc2ccc(OC(C)C(=O)O)cc2)c1` (racemic) [listing 2 of 2 here], for which, in assay [7], the ΔP50 (P50e minus P50c) turned out to be 18.2 mmHg. Moreover, in assay [1], the Hill coefficient (n50) is 2.6 and 2. The P50e/P50c in assay [2] turned out to be 1.9. The P50e in assay [3] stood at 9.3 mmHg.

Consider `CCC(C)(Oc1ccc(CC(=O)Nc2cc(C)cc(Cl)c2)cc1)C(=O)O` (stereo not drawn), for which the Hill coefficient (n50) in assay [1] was 2.5. The P50e/P50c in assay [2] worked out at 3.3. The P50e in assay [3] amounted to 16.6 mmHg.

With `CCC(Oc1ccc(CC(=O)Nc2cc(C)cc(Cl)c2)cc1)C(=O)O` (stereo not drawn), the Hill coefficient (n50) in assay [1] amounted to 2.6. Moreover, in assay [2], the P50e/P50c was 2.6. Moreover, in assay [3], the P50e was 13.1 mmHg.

Turning to `CC(Oc1ccc(CC(=O)Nc2ccc3c(c2)CCC3)cc1)C(=O)O` (stereo not drawn), the Hill coefficient (n50) in assay [1] stood at 2.7. For the same molecule, the P50e/P50c in assay [2] stood at 1.3. Besides, the P50e in assay [3] turned out to be 6.3 mmHg.

In the case of `CCCC(Oc1ccc(CC(=O)Nc2cc(C)cc(C)c2)cc1)C(=O)O` (stereo not drawn), the Hill coefficient (n50) in assay [1] worked out at 2.5. The P50e/P50c in assay [2] amounted to 3.2. Further, the P50e in assay [3] was 16.1 mmHg.

`Cc1cc(C)cc(NC(=O)Cc2ccc(OC(F)C(=O)O)cc2)c1` (stereo not drawn): the Hill coefficient (n50) in assay [1] turned out to be 2.5. The P50e/P50c in assay [2] worked out at 1.2. In assay [3], the P50e was found to be 5.9 mmHg.

`CCC(Oc1ccc(CC(=O)Nc2ccc3c(c2)CCC3)cc1)C(=O)O` (stereo not drawn): the Hill coefficient (n50) in assay [1] is 2.6. Also, the P50e/P50c in assay [2] turned out to be 1.8. The P50e in assay [3] was 9.1 mmHg.

Consider `CCC(C)(Oc1ccc(CC(=O)Nc2cc(C)cc(C)c2)cc1)C(=O)O` (single isomer, unassigned; (+)), for which the Hill coefficient (n50) in assay [1] was determined as 2.4. Further, the P50e/P50c in assay [2] was found to be 3.5. The P50e in assay [3] worked out at 17.4 mmHg.

With `CC1CCCC1(Oc1ccc(CC(=O)Nc2ccc3c(c2)CCC3)cc1)C(=O)O` (stereo not drawn), the Hill coefficient (n50) in assay [1] came out at 2.6. In addition, the P50e/P50c in assay [2] came out at 2.8. Moreover, the P50e in assay [3] was determined as 13.8 mmHg.

On to `Cc1cc(C)cc(NC(=O)Cc2ccc(OC3(C(=O)O)CCCC(C)C3)cc2)c1` (stereo not drawn), for which the Hill coefficient (n50) in assay [1] was found to be 2.5. The P50e/P50c in assay [2] stood at 2.1. In addition, the P50e in assay [3] was 10.3 mmHg.

As to `Cc1cc(C)cc(NC(=O)Cc2ccc(OC3(C(=O)O)CCOC3C)cc2)c1` (stereo not drawn), the Hill coefficient (n50) in assay [1] was 2.4. Moreover, in assay [2], the P50e/P50c was determined as 1.5. Moreover, the P50e in assay [3] amounted to 7.6 mmHg.

Regarding `Cc1cc(Cl)cc(NC(=O)Cc2ccc(OC(C)(C)C(=O)O)cc2)c1`, in assay [1], the Hill coefficient (n50) was found to be 2.4. Moreover, the P50e/P50c in assay [2] was determined as 4.4. The P50e in assay [3] was 21 mmHg.

Turning to `CCCC(C)(Oc1ccc(CC(=O)Nc2cc(C)cc(C)c2)cc1)C(=O)O` (stereo not drawn), the Hill coefficient (n50) in assay [1] stood at 2.7. In addition, the P50e/P50c in assay [2] stood at 2.3. Also, the P50e in assay [3] came out at 11.7 mmHg.

For `CCC(Oc1ccc(CC(=O)Nc2cc(C)cc(C)c2)cc1)C(=O)O` (stereo in doubt; 32), in assay [1], the Hill coefficient (n50) came to 2.7. Besides, the P50e/P50c in assay [2] turned out to be 2.6. For the same molecule, the P50e in assay [3] came out at 13 mmHg.

As to `CC(C)(Oc1ccc(CC(=O)Nc2ccc3c(c2)CCC3)cc1)C(=O)O`, the Hill coefficient (n50) in assay [1] worked out at 2.6. Besides, the P50e/P50c in assay [2] came out at 3. Also, the P50e in assay [3] stood at 15.3 mmHg.

Regarding `Cc1cc(C)cc(NC(=O)Cc2ccc(O[C@]3(C(=O)O)CCO[C@H]3C)cc2)c1`, the Hill coefficient (n50) in assay [1] was 2.6. Moreover, the P50e/P50c in assay [2] is 1.9. In addition, the P50e in assay [3] came out at 9.3 mmHg.
